Laboratory results: PMC8341878 (RSC Chemical Biology, 2020)
Converted amounts (≈) assume the structure as drawn. “And” between values parts separate entries of the source, which are not always exact repeats. Equal entries are not always repeated. Peptide text beside a SMILES is read from it.

How the values were obtained:
E. coli D22 strain = test: Microdilution broth assay; format: cell-based, Escherichia coli
Procedure, shortened: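 E. coli D22 was grown in Mueller Hinton broth to OD600 0.6–0.8, then diluted so wells held about 2 to 5 × 10^5 cfu per mL with serially diluted peptide in MH broth. Plates were read at 620 nm after 18–24 h at 37 °C. MIC was the lowest concentration with no turbidity increase. For MBC, wells were plated on LB agar; ≥99.9% kill versus inoculum. Duplicates, ≥2 independent experiments.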

Mycobacterium smegmatis = conditions: cited from earlier work
[1] = target: ^EcSC (E. coli sliding clamp, DnaN) (Escherichia coli, UniProt P0A988); test: ITC, peptide interaction with E. coli sliding clamp; format: binding
Sequence of ^EcSC (E. coli sliding clamp, DnaN) (P0A988 whole entry): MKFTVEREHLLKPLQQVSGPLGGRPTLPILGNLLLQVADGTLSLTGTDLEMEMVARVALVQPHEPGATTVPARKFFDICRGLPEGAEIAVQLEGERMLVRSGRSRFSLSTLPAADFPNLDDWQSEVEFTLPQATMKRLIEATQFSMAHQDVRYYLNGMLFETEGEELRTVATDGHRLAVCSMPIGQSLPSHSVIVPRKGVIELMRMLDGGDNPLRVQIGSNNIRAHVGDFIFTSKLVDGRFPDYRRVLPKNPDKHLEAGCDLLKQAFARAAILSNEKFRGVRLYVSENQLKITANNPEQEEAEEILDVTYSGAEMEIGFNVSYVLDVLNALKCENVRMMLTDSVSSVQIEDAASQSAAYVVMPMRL
Procedure, shortened: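 Recombinant His-tagged E. coli DnaN was expressed in BL21(DE3) pLys (IPTG 0.1 mM, 28 °C overnight), purified by Ni-NTA then Source Q, and exchanged into 10 mM Hepes pH 7.4, 0.15 M NaCl, 3 mM EDTA. Peptide (100 to 400 μM) was injected stepwise into 20 or 30 μM clamp at 30 °C. Peptide-into-buffer controls were subtracted. Each titration was run at least twice; mean ± sd.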

[2] = E. coli D22, decrease of at least 99.9% of cell viability vs inoculum, minimum of 2 independent biological replicates

Row | Molecule | MBC (E. coli D22 strain; Escherichia coli, D22STRAIN) [µg/mL] | MIC (E. coli D22 strain; Escherichia coli, D22STRAIN) | MBC (E. coli D22 strain; [2]) [µg/mL] | further results
1 | CC1(C)S[C@@H]2[C@H](NC(=O)[C@H](N)c3ccccc3)C(=O)N2[C@H]1C(=O)O [Ampicillin] | 16 (≈ 45.8 µM) | 22.9 µM to 45.8 µM and 8 µg/mL to 16 µg/mL | – | –
2 | CC[C@H](C)[C@H](NC(=O)[C@@H]1CCCN1C(=O)[C@H](CCCNC(=N)N)NC(=O)[C@@H]1CCCN1C(=O)[C@@H]1CCCN1C(=O)[C@@H](NC(=O)[C@@H]1CCCN1C(=O)[C@H](CCCNC(=N)N)NC(=O)[C@@H]1CCCN1C(=O)[C@H](CC(C)C)NC(=O)[C@H](Cc1ccc(O)cc1)NC(=O)[C@H](CO)NC(=O)CNC(=O)[C@H](CCCCN)NC(=O)[C@H](CC(=O)O)NC(=O)[C@@H](N)C(C)C)[C@@H](C)O)C(=O)N[C@@H](Cc1ccc(O)cc1)C(=O)N[C@@H](CC(N)=O)C(=O)N[C@@H](CCCNC(=N)N)C(=O)N[C@@H](CC(N)=O)C(=O)NCC(=O)N1CCC[C@H]1C(=O)N[C@@H](CCCNC(=N)N)C(=O)N[C@@H](CCC(N)=O)C(=O)N[C@@H](CC1CCCCC1)C(=O)N[C@@H](CC(=O)O)C(=O)N[C@@H](CC(C)C)C(=O)N[C@@H](Cc1ccccc1)C(=O)O [Py-P7] (HELM PEPTIDE1{V.D.K.G.S.Y.L.P.R.P.T.P.P.R.P.I.Y.N.R.N.G.P.R.Q.[Cha].D.L.F}$$$$V2.0) | – | – | 8 (≈ 2.42 µM) | –
3 | CN(C)[C@@H]1C(O)=C(C(N)=O)C(=O)[C@@]2(O)C(O)=C3C(=O)c4c(O)cccc4[C@@](C)(O)[C@H]3C[C@@H]12 [Tetracycline] | 0.5 (≈ 1.13 µM) | 0.56 µM to 1.12 µM and 0.25 µg/mL to 0.5 µg/mL | – | –
4 | griselimycin | – | – | – | frequency of resistance (Mycobacterium smegmatis): 5 × 10^−10
5 | CC[C@H](C)[C@H](NC(=O)[C@@H](CCCNC(=N)N)NC(=O)[C@H](CCCNC(=N)N)NC(=O)[C@@H]1CCCN1C(=O)[C@@H]1CCCN1C(=O)[C@H](CCCNC(=N)N)NC(=O)[C@@H]1CCCN1C(=O)[C@H](CCCNC(=N)N)NC(=O)[C@@H]1CCCN1C(=O)[C@H](CC(C)C)NC(=O)[C@H](Cc1ccc(O)cc1)NC(=O)[C@@H]1CCCN1C(=O)[C@@H]1CCCN1C(=O)[C@H](CCCCN)NC(=O)[C@H](CC(=O)O)NC(=O)[C@@H](N)C(C)C)C(=O)N[C@@H](Cc1ccc(O)cc1)C(=O)N[C@@H](CC(N)=O)C(=O)N[C@H](CCCNC(=N)N)C(=O)N[C@@H](CC(N)=O)C(=O)NCC(=O)N1CCC[C@H]1C(=O)N[C@@H](CCCNC(=N)N)C(=O)N[C@@H](CCC(N)=O)C(=O)N[C@@H](CC1CCCCC1)C(=O)N[C@@H](CC(=O)O)C(=O)N[C@@H](CC(C)C)C(=O)N[C@@H](Cc1ccccc1)C(=O)O [Onc112-P7] (HELM PEPTIDE1{V.D.K.P.P.Y.L.P.R.P.R.P.P.R.[dR].I.Y.N.[dR].N.G.P.R.Q.[Cha].D.L.F}$$$$V2.0) | – | – | 2 (≈ 0.576 µM) | Kd ([1]; SD): 0.2 ± 0.0001 µM
6 | CC[C@H](C)[C@H](NC(=O)[C@@H](CCCNC(=N)N)NC(=O)[C@H](CCCNC(=N)N)NC(=O)[C@@H]1CCCN1C(=O)[C@@H]1CCCN1C(=O)[C@H](CCCNC(=N)N)NC(=O)[C@@H]1CCCN1C(=O)[C@H](CCCNC(=N)N)NC(=O)[C@@H]1CCCN1C(=O)[C@H](CC(C)C)NC(=O)[C@H](Cc1ccc(O)cc1)NC(=O)[C@@H]1CCCN1C(=O)[C@@H]1CCCN1C(=O)[C@H](CCCCN)NC(=O)[C@H](CC(=O)O)NC(=O)[C@@H](N)C(C)C)C(=O)N[C@@H](Cc1ccc(O)cc1)C(=O)N[C@@H](CC(N)=O)C(=O)N[C@H](CCCNC(=N)N)C(N)=O [Onc112] (HELM PEPTIDE1{V.D.K.P.P.Y.L.P.R.P.R.P.P.R.[dR].I.Y.N.[dR].[am]}$$$$V2.0) | – | – | 1 (≈ 0.418 µM) | K D ([1]; ITC at 30 °C, R1 buffer 10 mM Hepes pH 7.4, 0.15 M NaCl, 3 mM EDTA, peptide 100-400 μM into SC 20 or 30 μM, means ± sd of at least 2 independent experiments, ni = no specific interaction): ni
